Where “and” joins values, the source holds several entries; their conditions need not be identical. Equal values may be shown once.
Test system: Fibroblast
Assay: Multiplex assay against human fibroblast
Assay type: toxicity, cell-based
How it was run: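 With compound added, live cells were imaged on a CQ1 microscope at 37°C and 5% CO2; staining with Hoechst33342, BioTracker Green Microtubule Cytoskeleton Dye, MitoTracker Red and Annexin V Alexa Fluor 680 had been done at seeding. The CellPathfinder machine-learning gating scheme split cells into Hoechst high-intensity objects or normal cells, normal cells into healthy, pyknosed or fragmented nuclei, and pyknosed cells into mitotic or apoptotic. The tubulin, mitochondrial-mass and membrane-permeability phenotypes are per cents of healthy-nucleus cells.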

[1] = 12 h, 1 µM, compound concentration 1 uM
[2] = 12 h, 10 µM, compound concentration 10 uM
[3] = 24 h, 1 µM, compound concentration 1 uM
[4] = 24 h, 10 µM, compound concentration 10 uM
[5] = 48 h, 1 µM, compound concentration 1 uM
[6] = 48 h, 10 µM, compound concentration 10 uM

## Cl.Cl.OCCOCCN1CCN(C(c2ccccc2)c2ccc(Cl)cc2)CC1 (centres undefined) [HYDROXYZINE HYDROCHLORIDE]
[1]
  Population Apoptotic (%): 43% and 51%
  Population Fragmented Nuclei (%): 11% and 22%
  Population Healthy Nuclei (%): 75% and 57%
  Population Hoechst High Intensity Objects (%): 1% and 7%
  Population Membrane Permeable-Phenotype (%): 0% and 8%
  Population Mitochondria Different-Phenotype (%): 4% and 6%
  Population Mitotic Cells (%): 56% and 48%
  Population Normal (%): 98% and 92%
  Population Pyknosed Nuclei (%): 13% and 20%
  Population Tubulin-Different-Phenotype (%): 25% and 46%
  Total Cell Count: 177 and 155
[2]
  Population Apoptotic (%): 47% and 40%
  Population Fragmented Nuclei (%): 27% and 19%
  Population Healthy Nuclei (%): 58% and 47%
  Population Hoechst High Intensity Objects (%): 2% and 7%
  Population Membrane Permeable-Phenotype (%): 0% and 7%
  Population Mitochondria Different-Phenotype (%): 14% and 6%
  Population Mitotic Cells (%): 52% and 59%
  Population Normal (%): 97% and 92%
  Population Pyknosed Nuclei (%): 14% and 32%
  Population Tubulin-Different-Phenotype (%): 45% and 58%
  Total Cell Count: 247 and 178
[3]
  Population Apoptotic (%): 30% and 44%
  Population Fragmented Nuclei (%): 9% and 26%
  Population Healthy Nuclei (%): 78% and 54%
  Population Hoechst High Intensity Objects (%): 1% and 5%
  Population Membrane Permeable-Phenotype (%): 2% and 5%
  Population Mitochondria Different-Phenotype (%): 6% and 3%
  Population Mitotic Cells (%): 70% and 55%
  Population Normal (%): 98% and 94%
  Population Pyknosed Nuclei (%): 12% and 18%
  Population Tubulin-Different-Phenotype (%): 30% and 47%
  Total Cell Count: 163 and 154
[4]
  Population Apoptotic (%): 51% and 36%
  Population Fragmented Nuclei (%): 28% and 29%
  Population Healthy Nuclei (%): 62% and 50%
  Population Hoechst High Intensity Objects (%): 1% and 9%
  Population Membrane Permeable-Phenotype (%): 1% and 6%
  Population Mitochondria Different-Phenotype (%): 10% and 6%
  Population Mitotic Cells (%): 48% and 63%
  Population Normal (%): 98% and 90%
  Population Pyknosed Nuclei (%): 9% and 20%
  Population Tubulin-Different-Phenotype (%): 47% and 66%
  Total Cell Count: 284 and 198
[5]
  Population Apoptotic (%): 60% and 42%
  Population Fragmented Nuclei (%): 17% and 34%
  Population Healthy Nuclei (%): 68% and 56%
  Population Hoechst High Intensity Objects (%): 4% and 3%
  Population Membrane Permeable-Phenotype (%): 0% and 2%
  Population Mitochondria Different-Phenotype (%): 3% and 5%
  Population Mitotic Cells (%): 39% and 57%
  Population Normal (%): 95% and 96%
  Population Pyknosed Nuclei (%): 13% and 9%
  Population Tubulin-Different-Phenotype (%): 31% and 44%
  Total Cell Count: 175 and 155
[6]
  Population Apoptotic (%): 80% and 37%
  Population Fragmented Nuclei (%): 22% and 36%
  Population Healthy Nuclei (%): 69% and 47%
  Population Hoechst High Intensity Objects (%): 4% and 6%
  Population Membrane Permeable-Phenotype (%): 0% and 11%
  Population Mitochondria Different-Phenotype (%): 7% and 2%
  Population Normal (%): 95% and 94%
  Population Pyknosed Nuclei (%): 8% and 15%
  Population Tubulin-Different-Phenotype (%): 62% and 57%
  Total Cell Count: 272 and 200

## Cc1nc2ccc(Oc3ccc(F)cc3)cc2c(=O)n1C[C@H]1CCCN(C(C)C)C1.Cl
[1]
  Population Apoptotic (%): 34% and 44%
  Population Fragmented Nuclei (%): 19% and 24%
  Population Healthy Nuclei (%): 67% and 47%
  Population Hoechst High Intensity Objects (%): 5% and 9%
  Population Mitochondria Different-Phenotype (%): 4% and 8%
  Population Mitotic Cells (%): 65% and 55%
  Population Normal (%): 94% and 90%
  Population Pyknosed Nuclei (%): 13% and 29%
  Population Tubulin-Different-Phenotype (%): 31% and 70%
  Total Cell Count: 184 and 111
[2]
  Population Apoptotic (%): 53% and 61%
  Population Fragmented Nuclei (%): 19% and 36%
  Population Healthy Nuclei (%): 61% and 44%
  Population Hoechst High Intensity Objects (%): 4% and 3%
  Population Membrane Permeable-Phenotype (%): 1% and 5%
  Population Mitochondria Different-Phenotype (%): 22% and 25%
  Population Mitotic Cells (%): 46% and 38%
  Population Normal (%): 95% and 96%
  Population Pyknosed Nuclei (%): 19%
  Population Tubulin-Different-Phenotype (%): 88% and 80%
  Total Cell Count: 241 and 205
[3]
  Population Apoptotic (%): 66% and 38%
  Population Fragmented Nuclei (%): 17% and 29%
  Population Healthy Nuclei (%): 68% and 50%
  Population Hoechst High Intensity Objects (%): 3% and 7%
  Population Mitochondria Different-Phenotype (%): 6% and 17%
  Population Mitotic Cells (%): 33% and 61%
  Population Normal (%): 96% and 92%
  Population Pyknosed Nuclei (%): 13% and 20%
  Population Tubulin-Different-Phenotype (%): 30% and 73%
  Total Cell Count: 186 and 112
[4]
  Population Apoptotic (%): 67% and 54%
  Population Fragmented Nuclei (%): 27% and 30%
  Population Healthy Nuclei (%): 58% and 52%
  Population Hoechst High Intensity Objects (%): 3% and 6%
  Population Membrane Permeable-Phenotype (%): 0% and 1%
  Population Mitochondria Different-Phenotype (%): 27% and 29%
  Population Mitotic Cells (%): 32% and 45%
  Population Normal (%): 96% and 93%
  Population Pyknosed Nuclei (%): 13% and 17%
  Population Tubulin-Different-Phenotype (%): 84% and 87%
  Total Cell Count: 290 and 187
[5]
  Population Apoptotic (%): 66% and 42%
  Population Fragmented Nuclei (%): 25% and 36%
  Population Healthy Nuclei (%): 66% and 44%
  Population Hoechst High Intensity Objects (%): 3% and 5%
  Population Membrane Permeable-Phenotype (%): 0% and 6%
  Population Mitotic Cells (%): 33% and 57%
  Population Normal (%): 96% and 94%
  Population Pyknosed Nuclei (%): 8% and 19%
  Population Tubulin-Different-Phenotype (%): 33% and 68%
  Total Cell Count: 184 and 105
[6]
  Population Apoptotic (%): 66% and 68%
  Population Fragmented Nuclei (%): 23% and 33%
  Population Healthy Nuclei (%): 65% and 53%
  Population Hoechst High Intensity Objects (%): 9% and 3%
  Population Membrane Permeable-Phenotype (%): 0% and 2%
  Population Mitochondria Different-Phenotype (%): 20% and 19%
  Population Mitotic Cells (%): 33% and 32%
  Population Normal (%): 90% and 96%
  Population Pyknosed Nuclei (%): 10% and 12%
  Population Tubulin-Different-Phenotype (%): 85%
  Total Cell Count: 290 and 201

## Cc1ccc(/C(=C\CN2CCCC2)c2ccccn2)cc1 [TRIPROLIDINE]
[1]
  Population Apoptotic (%): 52% and 41%
  Population Fragmented Nuclei (%): 17% and 28%
  Population Healthy Nuclei (%): 64% and 45%
  Population Hoechst High Intensity Objects (%): 3% and 4%
  Population Membrane Permeable-Phenotype (%): 0% and 1%
  Population Mitochondria Different-Phenotype (%): 9%
  Population Mitotic Cells (%): 47% and 58%
  Population Normal (%): 96% and 95%
  Population Pyknosed Nuclei (%): 18% and 25%
  Population Tubulin-Different-Phenotype (%): 29% and 60%
  Total Cell Count: 119 and 127
[2]
  Population Apoptotic (%): 57% and 50%
  Population Fragmented Nuclei (%): 14% and 26%
  Population Healthy Nuclei (%): 64% and 52%
  Population Hoechst High Intensity Objects (%): 2%
  Population Membrane Permeable-Phenotype (%): 0% and 9%
  Population Mitochondria Different-Phenotype (%): 5% and 9%
  Population Mitotic Cells (%): 42% and 50%
  Population Normal (%): 97%
  Population Pyknosed Nuclei (%): 20% and 21%
  Population Tubulin-Different-Phenotype (%): 44% and 59%
  Total Cell Count: 139 and 141
[3]
  Population Apoptotic (%): 43% and 46%
  Population Fragmented Nuclei (%): 17% and 29%
  Population Healthy Nuclei (%): 69% and 43%
  Population Hoechst High Intensity Objects (%): 4% and 9%
  Population Membrane Permeable-Phenotype (%): 1% and 6%
  Population Mitochondria Different-Phenotype (%): 3% and 6%
  Population Mitotic Cells (%): 56% and 53%
  Population Normal (%): 95% and 90%
  Population Pyknosed Nuclei (%): 13% and 27%
  Population Tubulin-Different-Phenotype (%): 23% and 64%
  Total Cell Count: 128 and 121
[4]
  Population Apoptotic (%): 47% and 58%
  Population Fragmented Nuclei (%): 15% and 29%
  Population Healthy Nuclei (%): 68% and 52%
  Population Hoechst High Intensity Objects (%): 4% and 2%
  Population Membrane Permeable-Phenotype (%): 0% and 6%
  Population Mitochondria Different-Phenotype (%): 3% and 12%
  Population Mitotic Cells (%): 52% and 41%
  Population Normal (%): 95% and 97%
  Population Pyknosed Nuclei (%): 15% and 17%
  Population Tubulin-Different-Phenotype (%): 41% and 62%
  Total Cell Count: 142 and 141
[5]
  Population Apoptotic (%): 54% and 52%
  Population Fragmented Nuclei (%): 26% and 29%
  Population Healthy Nuclei (%): 65% and 48%
  Population Hoechst High Intensity Objects (%): 3% and 7%
  Population Membrane Permeable-Phenotype (%): 1% and 7%
  Population Mitochondria Different-Phenotype (%): 2% and 10%
  Population Mitotic Cells (%): 45% and 48%
  Population Normal (%): 96% and 92%
  Population Pyknosed Nuclei (%): 8% and 21%
  Population Tubulin-Different-Phenotype (%): 31% and 57%
  Total Cell Count: 135 and 124
[6]
  Population Apoptotic (%): 38% and 42%
  Population Fragmented Nuclei (%): 20% and 32%
  Population Healthy Nuclei (%): 69% and 56%
  Population Hoechst High Intensity Objects (%): 7% and 5%
  Population Membrane Permeable-Phenotype (%): 1% and 5%
  Population Mitochondria Different-Phenotype (%): 6% and 9%
  Population Mitotic Cells (%): 61% and 57%
  Population Normal (%): 92% and 94%
  Population Pyknosed Nuclei (%): 9% and 10%
  Population Tubulin-Different-Phenotype (%): 35% and 54%
  Total Cell Count: 142 and 140

Source: ChEMBL document CHEMBL5724801, “EUbOPEN Chemogenomics Library - Multiplex” (2024)
